Measurements reported in paper PMC9929485 (International Journal for Parasitology: Drugs and Drug …, 2023).

Columns and labels:
T. gondii tachyzoites [1] = test: ROS production assay; format: cell-based, Toxoplasma gondii RH strain; conditions: 1 or 5 μM, dose-dependent
Outline: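 Infected Vero cultures were treated with 1 or 5 μM test compound or left untreated. Then 2 × 10^6 tachyzoites were isolated and PBS-washed. They were loaded with 7.5 μM CMH2DCFDA for 10 min, washed three times and resuspended in PBS. Fluorescence was read at excitation 488 nm and emission 525 nm. Triplicate experiments.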

T. gondii tachyzoites [2] = test: ATP level in tachyzoites; format: cell-based, Toxoplasma gondii RH strain; conditions: 1 or 5 μM, 8 or 24 h, P ≤ 0.05
Outline: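 Infected Vero cultures were exposed to 1 or 5 μM test compound in DMEM for 8 or 24 h. Tachyzoites were then isolated, purified and lysed, and ATP was measured and expressed as μmol/L. Three independent experiments were run.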

T. gondii tachyzoites [3] = test: Mitochondrial membrane potential; format: cell-based, Toxoplasma gondii RH strain; conditions: 1 or 5 μM, 8 or 24 h, P ≤ 0.05
Outline: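 Tachyzoites inside Vero monolayers were treated with 1 or 5 μM test compound in DMEM for 8 or 24 h. After a PBS wash, cultures were stained with 50 nM MitoTracker Red CMXRos for 20 min. Fluorescence was read on a microplate reader. Triplicate experiments.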

[4] = Pharmacokinetics in mouse plasma; format: in vivo; conditions: female, BALB/c, ip, 20 mg/kg
Outline: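 Test compound was formulated at 2 mg/mL in saline with 10% ethanol and 10% Cremophor EL. It was given ip at 20 mg/kg to 9 female BALB/c mice. Blood was sampled at 0, 0.083, 0.25, 0.5, 1, 2, 4, 8, 12 and 24 h and centrifuged at 3000 rpm for 10 min; plasma was stored at −20 °C. The PK model was selected by minimum AIC. Parameters are mean ± SD (n = 3).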

[5] = test system: T. gondii tachyzoites in Vero cells; test: Plaque assay; format: cell-based, Toxoplasma gondii RH strain
Outline: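 Proliferation arm: Vero monolayers were infected with 2 × 10^4 tachyzoites per well for 8 h, then given 0.625–10.0 μM test compound in DMEM with 1% FBS for 24 h. Invasion arm: tachyzoites were pre-exposed to compound, then allowed to infect Vero cells for 2 h. Drug-free controls were included. After 48, 72 or 96 h, cells were PBS-washed, fixed in 4% paraformaldehyde and stained with crystal violet for 10 min. PVs per field and parasites per PV were counted in ≥20 random fields per well (40× objective).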

Cytotoxicity assay = format: cell-based; conditions: African green monkey, Vero cells
Outline: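 Vero cells were seeded at 1 × 10^4 per well, grown to monolayer, then exposed for 24 h to 0.78125–100 μM test compound in DMEM with 1% FBS (DMSO <1% v/v), with an untreated control. Viability was read by CCK-8 (1 h, absorbance 450 nm). Survival % = (treated − blank)/(control − blank) × 100. Triplicate independent experiments.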

T. gondii tachyzoites [6] = test: Anti-proliferation activity by qPCR; format: cell-based, Toxoplasma gondii RH strain
Outline: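 Vero monolayers in 6-well plates were infected with 2 × 10^5 tachyzoites per well. After 8 h, test compound (0.625–10.0 μM) or azithromycin was added in DMEM with 1% FBS for 24 h, with a drug-free negative control. Total DNA was extracted and the 529 bp repeat quantified by qPCR. EC50 and therapeutic index were calculated. Values are mean ± SD of at least three independent experiments.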

[7] = test system: T. gondii tachyzoites in Vero cells; test: Transmission electron microscopy; format: cell-based, Toxoplasma gondii RH strain; conditions: 5 μM
Outline: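 Vero cells in T25 flasks were infected with 2 × 10^6 tachyzoites for 8 h, then cultured with 5 μM test compound for 8 or 24 h. Cells were detached with TrypLE (2 min), PBS-washed and fixed in 2.5% glutaraldehyde (4 °C, 12 h). Post-fixation used 1% osmium in the dark for 1.5 h. Samples were dehydrated through alcohol and acetone and embedded in Epon. Ultrathin sections were stained with uranyl acetate/lead citrate and examined by TEM.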

Safety assay in mice = format: in vivo, mouse; conditions: 5, 10 or 20 mg/kg intraperitoneal, over 7 days
Outline: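 BALB/c mice received test compound ip once daily for 7 days at 5, 10 or 20 mg/kg. It was formulated at 2 mg/mL in saline with 10% ethanol and 10% Cremophor EL. Controls received solvent alone or PBS. Clinical toxicity was monitored during dosing and for a further 23 days.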

T. gondii tachyzoites [8] = test: In vivo activity against T. gondii in infected mice; parameters: species or system Toxoplasma gondii RH strain in BALB/c mouse; conditions: 20 mg/kg intraperitoneal once a day for 7 days, P ≤ 0.05
Outline: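 BALB/c mice were infected ip with 1 × 10^3 RH tachyzoites. Treatment started 4 h later, ip once daily for 7 days: test compound 20 mg/kg·bw, azithromycin 50 mg/kg·bw (positive control) or PBS. One mL of ascites was aspirated, washed and centrifuged, and DNA extracted. Parasites were quantified by PCR against a standard curve of serially diluted RH tachyzoite DNA (3.00 × 10^6 to 3.00 × 10^3/mL).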

T. gondii tachyzoites [9] = test: Anti-invasion assessment by qPCR; format: cell-based, Toxoplasma gondii RH strain
Outline: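 Vero monolayers were preincubated with 0.625–10.0 μM test compound in DMEM with 1% FBS. Controls were 11.5 μM azithromycin (positive) and no drug (negative). Then 2 × 10^6 fresh tachyzoites were added per well for 2 h. Cells were washed twice with DPBS and kept in DMEM for 24 h. DNA was extracted and the T. gondii 529 bp repeat quantified by qPCR. Inhibition rate is relative to untreated control, from triplicate independent experiments.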

CCCCCCCc1cc(O)c2ccccc2[n+]1[O-] [HQNO, 2-Heptyl-4-hydroxyquinoline N-oxide]
ROS levels in T. gondii vs control (T. gondii tachyzoites [1]): increase | ATP levels in parasites vs control (T. gondii tachyzoites [2]): significant dose-dependent decreases | ΔΨm in parasites vs control (T. gondii tachyzoites [3]): significant dose-dependent decreases | AUC(0-inf) [4]: 3880 ± 308 ng·h/mL | AUC(0-t) [4]: 3860 ± 301 ng·h/mL | MRT inf [4]: 1.62 ± 0.464 h | MRT last [4]: 1.56 ± 0.446 h | Tmax [4]: 4.98 min | half-life [4]: 1.43 ± 0.393 h | k el [4]: 0.000135 s⁻¹ | tachyzoite growth (plaques formed) ([5]; 0.625–10 μM, after 6 days of incubation): dose-dependent inhibition | average number of tachyzoites within the PVs ([5]; P ≤ 0.05): decreased | invasion and proliferation ability of T. gondii (plaque) ([5]; after 48 h, 72 h, 96 h of incubation, P ≤ 0.05): significantly reduced | PV number vs control ([5]; pre- and post-infection, P ≤ 0.05): decreased significantly | IC50 at 24 h (Cytotoxicity assay): 33.4 µM | T. gondii tachyzoite intracellular proliferation vs control (T. gondii tachyzoites [6]; 0.625–10 μM, concentration-dependent, P ≤ 0.05): significantly (P ≤ 0.05) inhibited | ultrastructure of T. gondii mitochondria (TEM) ([7]; 8 h): swollen | ultrastructure of T. gondii (TEM) ([7]; 24 h): parasite death | effect on mitochondria of host cells around PVs (TEM) ([7]; Vero host cells): does not affect | clinical toxicity in mice (Safety assay in mice): no obvious clinical toxicity | parasite burden in mouse peritoneum (T. gondii tachyzoites [8]): significantly decreased | T. gondii invasion vs control (T. gondii tachyzoites [9]; 0.625–10 μM, P ≤ 0.05): significantly inhibited

CC[C@H]1OC(=O)[C@H](C)[C@@H](O[C@H]2C[C@@](C)(OC)[C@@H](O)[C@H](C)O2)[C@H](C)[C@@H](O[C@@H]2O[C@H](C)C[C@H](N(C)C)[C@H]2O)[C@](C)(O)C[C@@H](C)CN(C)[C@H](C)[C@@H](O)[C@]1(C)O [azithromycin]
inhibition rate on intracellular proliferation of T. gondii tachyzoites (T. gondii tachyzoites [6]; positive control drug, 24 h, qPCR): 37.50% | inhibition at 11.5 µM (T. gondii tachyzoites [9]; Toxoplasma gondii, read-out: anti-invasion inhibition rate): 54%
